The text below walks through data of ChEMBL document CHEMBL2380279 (Bioorg Med Chem Lett, 2013).

Assay [1] is filed under the species Homo sapiens. The assay can be described thus: Selectivity ratio of Ki for delta opioid receptor (unknown origin) to Ki for kappa opioid receptor (unknown origin).
The target of assay [2] is T1, Kappa-type opioid receptor (Homo sapiens, UniProt P41145). The assay can be described thus: Displacement of [3H]U69593 from kappa opioid receptor (unknown origin). The gist of the method:
(§1)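 Competition radioligand binding. Ki was determined against [3H]DAMGO for MOR, [3H]DADLE for DOR and […] for KOR. Values are the mean of three experiments, each run in duplicate.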
(In general: In a radioligand displacement assay an active substance lowers the binding of a labelled ligand.)

In assay [3] the target is Delta-type opioid receptor (Homo sapiens, UniProt P41143). Kind of assay: Displacement of [3H]DADLE from delta opioid receptor (unknown origin). The procedure, abridged: as §1
The next assay concerns the target Mu-type opioid receptor (Homo sapiens, UniProt P35372). The assay can be described thus: Displacement of [3H]DAMGO from mu opioid receptor (unknown origin). The gist of the method:
as §1

For assay [4], the species on record is Homo sapiens. Kind of assay: Selectivity ratio of Ki for mu opioid receptor (unknown origin) to Ki for kappa opioid receptor (unknown origin).
The target in assay [5] is T1, Kappa-type opioid receptor. The assay can be described thus: Agonist activity at kappa opioid receptor in human HEK293 cells assessed as stimulation of Galphai signaling by cAMP assay. It counts as functional, cell-based. The gist of the method:
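Live HEK293 cells carrying the cAMP biosensor GloSensor-22F. Galphai activation through KOR was read from the cAMP signal. EC50 reported as mean ± SD.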
In general terms: Changes in cAMP serve as a functional read-out for many G protein-coupled receptors.

A value given as a limit tells only on which side of the number the result lay.

T1 sequence (P41145 whole entry): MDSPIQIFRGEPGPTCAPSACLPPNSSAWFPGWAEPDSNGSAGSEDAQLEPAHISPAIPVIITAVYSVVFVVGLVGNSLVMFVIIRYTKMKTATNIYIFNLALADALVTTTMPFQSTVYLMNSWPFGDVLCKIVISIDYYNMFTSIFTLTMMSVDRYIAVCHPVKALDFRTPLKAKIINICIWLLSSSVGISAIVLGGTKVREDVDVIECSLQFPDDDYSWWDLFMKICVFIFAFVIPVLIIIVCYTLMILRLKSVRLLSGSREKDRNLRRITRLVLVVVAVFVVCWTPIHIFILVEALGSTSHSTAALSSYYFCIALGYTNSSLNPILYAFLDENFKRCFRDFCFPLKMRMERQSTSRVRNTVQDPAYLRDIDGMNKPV
Delta-type opioid receptor, sequence (P41143 whole entry): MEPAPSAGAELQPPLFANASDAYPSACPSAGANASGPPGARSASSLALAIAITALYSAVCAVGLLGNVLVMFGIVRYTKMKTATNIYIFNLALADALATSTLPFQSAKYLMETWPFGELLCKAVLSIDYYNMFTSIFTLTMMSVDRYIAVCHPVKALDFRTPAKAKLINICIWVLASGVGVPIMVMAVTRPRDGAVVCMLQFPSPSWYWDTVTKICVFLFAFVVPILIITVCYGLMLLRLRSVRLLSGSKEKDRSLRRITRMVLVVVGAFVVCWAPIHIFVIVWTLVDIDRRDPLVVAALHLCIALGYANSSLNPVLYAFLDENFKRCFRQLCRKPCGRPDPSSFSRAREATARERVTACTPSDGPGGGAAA
Mu-type opioid receptor, sequence (P35372 whole entry): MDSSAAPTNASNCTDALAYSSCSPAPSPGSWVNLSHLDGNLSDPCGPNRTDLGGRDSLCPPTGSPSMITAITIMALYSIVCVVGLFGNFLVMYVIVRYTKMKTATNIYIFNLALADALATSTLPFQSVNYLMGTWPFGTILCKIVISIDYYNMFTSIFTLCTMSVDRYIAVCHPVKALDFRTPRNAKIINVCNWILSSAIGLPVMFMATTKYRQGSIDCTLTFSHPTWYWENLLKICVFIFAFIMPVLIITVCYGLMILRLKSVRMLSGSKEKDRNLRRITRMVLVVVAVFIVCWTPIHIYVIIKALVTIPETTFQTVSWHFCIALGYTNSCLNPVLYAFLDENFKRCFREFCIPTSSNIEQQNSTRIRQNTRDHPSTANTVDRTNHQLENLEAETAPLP

Broadly, the Ki is the dissociation constant of the complex between target and ligand, obtained from inhibition or displacement. The low end stands for tighter binding, the high end for weaker binding. For `COC(=O)[C@@H]1C[C@H](OC(=O)c2ccccc2C(=O)O)C(=O)[C@H]2[C@@]1(C)CC[C@H]1C(=O)O[C@H](c3ccoc3)C[C@]21C`, the Ratio Ki in the assay listed under Homo sapiens [1] is above 4. For the same compound, the inhibition constant Ki is 2.29 µM in assay [2], above 10 µM in assay [3] and above 10 µM at Mu-type opioid receptor.
Regarding `COC(=O)[C@@H]1C[C@H](O)C(=O)[C@H]2[C@@]1(C)CC[C@H]1C(=O)O[C@H](c3ccoc3)C[C@]21C` [SALVINORIN B], the inhibitory constant (Ki) (in assay [3]; on Mu-type opioid receptor) was above 10 µM in each case.
For `CCOC(=O)/C=C/C(=O)O[C@H]1C[C@@H](C(=O)OC)[C@]2(C)CC[C@H]3C(=O)O[C@H](c4ccoc4)C[C@]3(C)[C@H]2C1=O`, the Ratio Ki was above 23 in the assay filed under Homo sapiens [1] and 2 in the assay filed under Homo sapiens [4]. Further, the inhibition constant Ki was 0.427 µM in assay [2], above 10 µM in assay [3] and 0.724 µM at Mu-type opioid receptor.
The EC50 is the midpoint of the concentration-response curve. Take `COC(=O)CC(=O)O[C@H]1C[C@@H](C(=O)OC)[C@]2(C)CC[C@H]3C(=O)O[C@H](c4ccoc4)C[C@]3(C)[C@H]2C1=O`: in assay [5], the EC50 turned out to be 0.137 µM. Besides, in the assay listed under Homo sapiens [1], the Ratio Ki worked out at 2160. For the same compound, the Ki in assay [2] was 0.002 µM; in assay [3] it was 4.32 µM; on Mu-type opioid receptor, above 10 µM.
As for `COC(=O)CCCC(=O)O[C@H]1C[C@@H](C(=O)OC)[C@]2(C)CC[C@H]3C(=O)O[C@H](c4ccoc4)C[C@]3(C)[C@H]2C1=O`, the Ratio Ki in the assay listed under Homo sapiens [1] was above 33; in the assay filed under Homo sapiens [4] it was 16. The Ki is 0.302 µM in assay [2], above 10 µM in assay [3] and 5.01 µM on Mu-type opioid receptor.
Take `COC(=O)CCCCC(=O)O[C@H]1C[C@@H](C(=O)OC)[C@]2(C)CC[C@H]3C(=O)O[C@H](c4ccoc4)C[C@]3(C)[C@H]2C1=O`: the Ratio Ki in the assay listed under Homo sapiens [1] was above 17. Besides, the inhibition constant (Ki) is 0.575 µM in assay [2], above 10 µM in assay [3] and above 10 µM at Mu-type opioid receptor.
As to `CCOC(=O)CC(=O)O[C@H]1C[C@@H](C(=O)OC)[C@]2(C)CC[C@H]3C(=O)O[C@H](c4ccoc4)C[C@]3(C)[C@H]2C1=O` [ETHYLSALVINORINB-2-O-MALONATE], in assay [5], the EC50 stood at 0.052 µM. Moreover, in the assay filed under Homo sapiens [1], the Ratio Ki is above 476. The Ki in assay [2] was 0.021 µM; in assay [3] it was above 10 µM; on Mu-type opioid receptor, above 10 µM.
As to `COC(=O)[C@@H]1C[C@H](OC(=O)CCCC(=O)O)C(=O)[C@H]2[C@@]1(C)CC[C@H]1C(=O)O[C@H](c3ccoc3)C[C@]21C`, the Ratio Ki in the assay listed under Homo sapiens [1] was above 38; in the assay listed under Homo sapiens [4], 17. In addition, the Ki was 0.263 µM in assay [2], above 10 µM in assay [3] and 4.57 µM on Mu-type opioid receptor.
As to `COC(=O)CCC(=O)O[C@H]1C[C@@H](C(=O)OC)[C@]2(C)CC[C@H]3C(=O)O[C@H](c4ccoc4)C[C@]3(C)[C@H]2C1=O`, in assay [5], the EC50 worked out at 0.855 µM. Also, the Ratio Ki in the assay listed under Homo sapiens [1] was above 277. Further, the results for the Ki (in assay [2]; in assay [3]; at Mu-type opioid receptor) were 0.036 µM, above 10 µM and above 10 µM, respectively.
With `CCOC(=O)CCC(=O)O[C@H]1C[C@@H](C(=O)OC)[C@]2(C)CC[C@H]3C(=O)O[C@H](c4ccoc4)C[C@]3(C)[C@H]2C1=O`, the Ratio Ki in the assay listed under Homo sapiens [1] is above 23. Besides, the Ki in assay [2] is 0.437 µM; in assay [3], above 10 µM; on Mu-type opioid receptor it was above 10 µM.
With `COC(=O)[C@@H]1C[C@H](OC(=O)CC(=O)OC(C)(C)C)C(=O)[C@H]2[C@@]1(C)CC[C@H]1C(=O)O[C@H](c3ccoc3)C[C@]21C`, the Ratio Ki in the assay filed under Homo sapiens [1] was above 67. For the same compound, the figures for the Ki (in assay [2]; in assay [3]; on Mu-type opioid receptor) were 0.148 µM, above 10 µM and above 10 µM, respectively.
As to `COC(=O)[C@@H]1C[C@H](OC(=O)CSC#N)C(=O)[C@H]2[C@@]1(C)CC[C@H]1C(=O)O[C@H](c3ccoc3)C[C@]21C` [22-THIOCYANATOSALVINORIN A], the inhibition constant (Ki) (in assay [3]; at Mu-type opioid receptor) was above 10 µM each time.
With `COC(=O)[C@@H]1C[C@H](OC(=O)/C=C\C(=O)O)C(=O)[C@H]2[C@@]1(C)CC[C@H]1C(=O)O[C@H](c3ccoc3)C[C@]21C`, the Ratio Ki in the assay filed under Homo sapiens [1] and in the assay filed under Homo sapiens [4] was 1 in each case. The Ki (in assay [2]; in assay [3]; at Mu-type opioid receptor) was above 10 µM throughout.
`COC(=O)/C=C/C(=O)O[C@H]1C[C@@H](C(=O)OC)[C@]2(C)CC[C@H]3C(=O)O[C@H](c4ccoc4)C[C@]3(C)[C@H]2C1=O`: the concentration giving a half-maximal response (EC50) in assay [5] was found to be 0.07 µM. Moreover, the values for the Ratio Ki in the assay filed under Homo sapiens [1] and in the assay listed under Homo sapiens [4] were above 256 and 18, respectively. For the same compound, the inhibitory constant (Ki) in assay [2] was 0.039 µM; in assay [3] it was above 10 µM; on Mu-type opioid receptor, 0.711 µM.
Take `COC(=O)[C@@H]1C[C@H](OC(=O)CCC(=O)O)C(=O)[C@H]2[C@@]1(C)CC[C@H]1C(=O)O[C@H](c3ccoc3)C[C@]21C`: the results for the Ki (in assay [2]; in assay [3]; at Mu-type opioid receptor) were 4.07 µM, above 10 µM and above 10 µM, respectively.
